Converted amounts (≈) assume the structure as drawn.
Experiments:
[1] = Binding affinity against rat benzodiazepine (BZD) receptor
[2] = test system: Rattus norvegicus; assay: Compound was tested for its initial (rat) loss-of-righting reflex LORR recovery time at a dose of 25 mg/kg; format: functional, organism-based; design: dose 25 mg/kg; unit not given here
How it was run: (§1)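 Rat loss-of-righting-reflex test, after the method of ref 14. The compound is given as a bolus injection in 50% PEG/25% EtOH/25% saline. Initial and total recovery times are recorded in min.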

[3] = test system: Rattus norvegicus; assay: Compound was tested for its total (rat) loss-of-righting reflex LORR recovery time at a dose of 25 mg/kg; format: functional, organism-based; design: dose 25 mg/kg; unit not given here; how it was run: as §1
[4] = Selectivity by the ratio of binding affinity of acid to the binding affinity of its ester
[5] = Aqueous solubility at pH 3 was determined; format: physicochemical
How it was run: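 Solubility of a saturated sample at pH 3, read by visual inspection or UV assay. The pH 3 value was cross-checked against solubility at other pH values and spectrophotometric pKa values.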

[6] = test system: Rattus norvegicus; assay: Compound was tested for its initial (rat) loss-of-righting reflex LORR recovery time at a dose of 50 mg/kg; format: functional, organism-based; design: dose 50 mg/kg; how it was run: as §1
[7] = test system: Rattus norvegicus; assay: Compound was tested for its total (rat) loss-of-righting reflex LORR recovery time at a dose of 50 mg/kg; format: functional, organism-based; design: dose 50 mg/kg; how it was run: as §1
[8] = test system: Rattus norvegicus; assay: Compound was tested for its initial (rat) loss-of-righting reflex LORR recovery time at a dose of 30 mg/kg; format: functional, organism-based; design: dose 30 mg/kg; how it was run: as §1
[9] = test system: Rattus norvegicus; assay: Compound was tested for its total (rat) loss-of-righting reflex LORR recovery time at a dose of 30 mg/kg; format: functional, organism-based; design: dose 30 mg/kg

| Compound | Ki [1] | Recovery time [2] | Recovery time [3] | Selectivity [4] | solubility [5] | further results |
| --- | --- | --- | --- | --- | --- | --- |
| COC(=O)CC[C@@H]1N=C(c2ccccn2)c2cc(Cl)ccc2-n2ccnc21 | 79 nM | 7 | 10 | 176 | – | – |
| CCNC1=Nc2ccc(Cl)cc2C(c2ccccc2F)=N[C@H]1CCC(=O)OC | 146 nM | – | – | – | – | – |
| COC(=O)CC[C@@H]1N=C(c2ccccn2)c2cc(Cl)ccc2NC1=O | 139 nM | – | – | 46 | 1000 µg/mL (≈ 2.79 mM) | Recovery time [6]: 9 mg/kg; Recovery time [7]: 16 mg/kg |
| CNC1=Nc2ccc(Cl)cc2C(c2ccccc2F)=N[C@H]1CCC(=O)OC | 96 nM | 15 | 22 | 156 | 13000 µg/mL (≈ 33.5 mM) | – |
| CNC1=Nc2ccc(Cl)cc2C(c2ccccc2)=[N+]([O-])C1 [CHLORDIAZEPOXIDE] | 438 nM | – | – | – | – | – |
| COC(=O)CC[C@@H]1N=C(c2ccccn2)c2cc(Cl)ccc2-n2cc(C)nc21 | 60 nM | 13 | 15 | 156 | 2000 µg/mL (≈ 5.07 mM) | – |
| COC(=O)CC[C@@H]1N=C(c2ccccc2F)c2cc(Cl)ccc2N=C1NCCO | 303 nM | – | – | – | – | – |
| Cc1ncc2n1-c1ccc(Cl)cc1C(c1ccccc1F)=NC2 [MIDAZOLAM] | 2 nM | – | – | – | ≥ 8000 µg/mL | Recovery time [8]: 23 mg/kg; Recovery time [9]: 121 mg/kg |
| COC(=O)CC[C@@H]1N=C(c2ccccc2F)c2cc(Cl)ccc2NC1=O | 7 nM | 9 | 24 | 984 | < 3000 µg/mL | – |
| COC(=O)CC[C@@H]1N=C(c2ccccc2F)c2cc(Cl)ccc2N=C1NCCc1c[nH]cn1 | 208 nM | – | – | – | – | – |
| COC(=O)CC[C@@H]1N=C(c2ccccn2)c2cc(Cl)ccc2-n2c1nc(C)c2C | 130 nM | – | – | 40 | – | – |
| COC(=O)CC[C@@H]1N=C(c2ccccc2F)c2cc(Cl)ccc2N=C1NCc1ccncc1 | 1230 nM | – | – | – | – | – |
| COC(=O)CC[C@@H]1N=C(c2ccccc2F)c2cc(Cl)ccc2-n2cc(C)nc21 | 7 nM | 6 | 21 | 156 | – | – |
| COC(=O)CC[C@@H]1N=C(c2ccccc2F)c2cc(Cl)ccc2-n2ccnc21 | 7 nM | 17 | 23 | 64 | – | – |
| COC(=O)CC[C@@H]1N=C(c2ccccc2F)c2cc(Cl)ccc2-n2c(C)cnc21 | 8 nM | 23 | 33 | 74 | < 1000 µg/mL | – |
| COC(=O)CC[C@@H]1N=C(c2ccccc2F)c2cc(Cl)ccc2N=C1NCc1ccccc1 | 875 nM | – | – | – | – | – |
| COC(=O)CC[C@@H]1N=C(c2ccccc2F)c2cc(Cl)ccc2-n2c1cnc2C | 11 nM | 20 | 24 | 226 | – | – |
| COC(=O)CC[C@H]1N=C(c2ccccc2F)c2cc(Cl)ccc2-n2c1cnc2C | 3570 nM | – | – | 28 | – | – |
| COC(=O)CC[C@@H]1N=C(c2ccccc2F)c2cc(Cl)ccc2N=C1NCC(C)C | 1010 nM | – | – | – | – | – |
| COC(=O)CC[C@@H]1N=C(c2ccccc2F)c2cc(Cl)ccc2N=C1NCCc1ccncc1 | 792 nM | – | – | – | – | – |
| COC(=O)CC[C@@H]1N=C(c2ccccn2)c2cc(Cl)ccc2-n2c(C)cnc21 | 98 nM | 9 | 11 | 147 | 13000 µg/mL (≈ 32.9 mM) | – |

From ChEMBL document CHEMBL1134956, “Relating the structure, activity, and physical properties of ultrashort-acting benzodiazepine receptor agonists” (Bioorg Med Chem Lett, 2002)
